Laboratory results from ChEMBL document CHEMBL1250516, “Potent and fully noncompetitive peptidomimetic inhibitor of multidrug resistance P-glycoprotein” (J Med Chem, 2010).
Square brackets hold non-standard residues; d marks the D form. Peptide text beside a SMILES is read from it. * marks the point of attachment. Hyp = O=C(O)[C@@H]1C[C@@H](O)CN1; Aad = N[C@@H](CCCC(=O)O)C(=O)O; Cbz = O=C(OCc1ccccc1)*; PhAc = O=C(Cc1ccccc1)*; Boc = CC(C)(C)OC(=O)*; OBn = c1ccc(CO*)cc1; Bn = c1ccc(C*)cc1; OtBu = CC(C)(C)O*; tBu = CC(C)(C)*

What was measured:
[1] = biological target: T1, MDR1 (P-glycoprotein, ABCB1) (Homo sapiens, UniProt P08183); test: Inhibition of human MDR1 expressed in mouse NIH3T3 cells assessed as inhibition of drug efflux in at 10 uM by flow cytometry; type: cell-based; settings: mouse NIH3T3 cells expressing human MDR1
[2] = biological target: T1, MDR1 (P-glycoprotein, ABCB1); test: Inhibition of human MDR1 expressed in mouse NIH3T3 cells assessed as inhibition of drug efflux in at 2 uM by flow cytometry; type: cell-based; settings: mouse NIH3T3 cells expressing human MDR1
P-glycoprotein (ABCB1) = P-glycoprotein (ABCB1) (Homo sapiens, UniProt P08183); test: Inhibition of p-glycoprotein expressed in human K562/R7 cells assessed as inhibition of drug efflux at 10 uM by flow cytometry; type: cell-based; settings: K562/R7 cells expressing P-glycoprotein
Summary of the method: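 K562/R7 cells (1×10⁶/mL RPMI 1640) were incubated for 1 h at 37 °C with 10 μM daunorubicin (final), with or without 10 μM compound. Cells were washed in ice-cold PBS, kept on ice, and retained fluorescence was read by flow cytometry. Cyclosporin A served as positive control. Duplicate experiments carried out twice.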

[3] = biological target: MRP1 (multidrug resistance-associated protein 1) (Homo sapiens, UniProt P33527); test: Inhibition of MRP1 expressed in BHK cells assessed as inhibition of drug efflux at 10 uM; type: cell-based; settings: hamster, BHK cells expressing MRP1
Summary of the method: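 BHK-21 cells expressing MRP1 were treated with compound at 10 μM in a flow-cytometric drug efflux inhibition assay. % inhibition of efflux was calculated as for the P-gp assay. Duplicates run twice.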

[4] = biological target: T2, ATP-dependent translocase ABCB1 (Homo sapiens, UniProt P08183); test: Inhibition of human MDR1 expressed in mouse NIH3T3 cells assessed as potentiation of daunorubicin-mediated cytotoxicity at 1 uM; type: cell-based; settings: nih3t3, 1 µM
Summary of the method: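 Control NIH3T3 and NIH3T3/P-gp cells were seeded at 2500 cells/well and settled for 24 h. They were then exposed for 72 h at 37 °C in 5% CO2 to increasing daunorubicin concentrations with 1 μM modulator. Survival was read by MTT, with 100% taken as cell number without anticancer drug.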

[5] = Cytotoxicity against mouse NIH/3T3 cells assessed as effect on cell viability up to 1 uM after 72 hrs by MTT assay; type: cell-based; settings: nih3t3, 72 h
Summary of the method: (§1)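 Parental NIH3T3 or NIH3T3/P-gp (human MDR1-G185 transfected) cells were seeded at 2500 cells/well and allowed to attach for 24 h at 37 °C in 5% CO2. Compound was added at increasing concentrations in 1% DMSO and incubated for 72 h. Viability was read by MTT colorimetric assay. 100% survival was taken as cell number without compound.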

[6] = biological target: T2, ATP-dependent translocase ABCB1; test: Displacement of daunorubicin form H-site of human MDR1 expressed in mouse NIH3T3 cells at 0.11 to 1 uM by noncompetitive binding assay; type: cell-based; settings: in the assay text read “Hoechst 33342” for “daunorubicin”
Summary of the method: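 NIH3T3/P-gp and NIH3T3 cells (10⁵) were incubated with daunorubicin (5, 10, 15, 20 μM) or Hoechst 33342 (0–10 μM), with inhibitor at 0, 0.11, 0.22, 0.33 or 1 μM. Drug retained inside the cells after 1 h was measured by flow cytometry. Data were fitted to Michaelis–Menten to give Rmax and KM. KI came from Rmax⁰ = Rmax/(1+[I]/KI). Mean of two duplicate experiments.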

[7] = Cytotoxicity against mouse NIH/3T3 cells assessed as decrease in cell viability at > 2 uM after 72 hrs by MTT assay; type: cell-based; settings: nih3t3, 72 h; summary of the method: as §1
[8] = Cytotoxicity against mouse NIH/3T3 cells expressing human MDR1 assessed as effect on cell viability up to 1 uM after 72 hrs by MTT assay; type: ADME, cell-based; settings: nih3t3, 72 h; summary of the method: as §1
[9] = Cytotoxicity against mouse NIH/3T3 cells expressing human MDR1 assessed as decrease in cell viability at > 2 uM after 72 hrs by MTT assay; type: ADME, cell-based; settings: nih3t3, 72 h; summary of the method: as §1
[10] = biological target: T2, ATP-dependent translocase ABCB1; test: Displacement of daunorubicin form R-site of human MDR1 expressed in mouse NIH3T3 cells at 0.11 to 1 uM by noncompetitive binding assay
[11] = biological target: T2, ATP-dependent translocase ABCB1; test: Inhibition of human MDR1 expressed in mouse NIH3T3 cells assessed as inhibition of drug efflux by flow cytometry; type: cell-based
BCRP (ABCG2) = biological target: T3, BCRP (ABCG2) (Homo sapiens, UniProt Q9UNQ0); test: Inhibition of BCRP expressed in HEK293 cells assessed as inhibition of drug efflux at 10 uM by flow cytometry; type: cell-based; settings: HEK293 cells expressing BCRP
T3 sequence (Q9UNQ0 whole entry): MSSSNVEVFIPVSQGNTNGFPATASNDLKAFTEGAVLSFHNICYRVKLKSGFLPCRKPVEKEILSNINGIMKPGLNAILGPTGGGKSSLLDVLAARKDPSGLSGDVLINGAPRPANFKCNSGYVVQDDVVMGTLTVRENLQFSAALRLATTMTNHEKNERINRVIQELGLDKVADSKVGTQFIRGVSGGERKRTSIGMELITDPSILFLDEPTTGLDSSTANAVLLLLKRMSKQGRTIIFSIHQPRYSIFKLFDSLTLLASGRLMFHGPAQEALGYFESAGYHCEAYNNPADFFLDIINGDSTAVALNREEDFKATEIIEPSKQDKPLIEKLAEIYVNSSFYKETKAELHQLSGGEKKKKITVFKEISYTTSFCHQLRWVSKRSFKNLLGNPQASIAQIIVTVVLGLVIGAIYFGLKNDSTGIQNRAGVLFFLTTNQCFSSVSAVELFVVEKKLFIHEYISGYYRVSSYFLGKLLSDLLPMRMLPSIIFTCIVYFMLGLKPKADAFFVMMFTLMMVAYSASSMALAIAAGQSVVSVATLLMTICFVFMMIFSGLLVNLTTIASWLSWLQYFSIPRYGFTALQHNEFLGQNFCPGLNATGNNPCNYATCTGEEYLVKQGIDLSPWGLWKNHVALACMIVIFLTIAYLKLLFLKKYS
Summary of the method: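 Human embryonic kidney 293 cells transfected with BCRP/ABCG2, tested with each compound at 10 μM. Intracellular fluorescent transported drug measured by flow cytometry. % efficacy = 100 × (FA − FBG)/(Fe − FBG): FA is transporter-expressing cells with drug, FBG is without drug (background), and Fe is control cells lacking the transporter. Mean of duplicate experiments carried out twice.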

T1 sequence (P08183 whole entry): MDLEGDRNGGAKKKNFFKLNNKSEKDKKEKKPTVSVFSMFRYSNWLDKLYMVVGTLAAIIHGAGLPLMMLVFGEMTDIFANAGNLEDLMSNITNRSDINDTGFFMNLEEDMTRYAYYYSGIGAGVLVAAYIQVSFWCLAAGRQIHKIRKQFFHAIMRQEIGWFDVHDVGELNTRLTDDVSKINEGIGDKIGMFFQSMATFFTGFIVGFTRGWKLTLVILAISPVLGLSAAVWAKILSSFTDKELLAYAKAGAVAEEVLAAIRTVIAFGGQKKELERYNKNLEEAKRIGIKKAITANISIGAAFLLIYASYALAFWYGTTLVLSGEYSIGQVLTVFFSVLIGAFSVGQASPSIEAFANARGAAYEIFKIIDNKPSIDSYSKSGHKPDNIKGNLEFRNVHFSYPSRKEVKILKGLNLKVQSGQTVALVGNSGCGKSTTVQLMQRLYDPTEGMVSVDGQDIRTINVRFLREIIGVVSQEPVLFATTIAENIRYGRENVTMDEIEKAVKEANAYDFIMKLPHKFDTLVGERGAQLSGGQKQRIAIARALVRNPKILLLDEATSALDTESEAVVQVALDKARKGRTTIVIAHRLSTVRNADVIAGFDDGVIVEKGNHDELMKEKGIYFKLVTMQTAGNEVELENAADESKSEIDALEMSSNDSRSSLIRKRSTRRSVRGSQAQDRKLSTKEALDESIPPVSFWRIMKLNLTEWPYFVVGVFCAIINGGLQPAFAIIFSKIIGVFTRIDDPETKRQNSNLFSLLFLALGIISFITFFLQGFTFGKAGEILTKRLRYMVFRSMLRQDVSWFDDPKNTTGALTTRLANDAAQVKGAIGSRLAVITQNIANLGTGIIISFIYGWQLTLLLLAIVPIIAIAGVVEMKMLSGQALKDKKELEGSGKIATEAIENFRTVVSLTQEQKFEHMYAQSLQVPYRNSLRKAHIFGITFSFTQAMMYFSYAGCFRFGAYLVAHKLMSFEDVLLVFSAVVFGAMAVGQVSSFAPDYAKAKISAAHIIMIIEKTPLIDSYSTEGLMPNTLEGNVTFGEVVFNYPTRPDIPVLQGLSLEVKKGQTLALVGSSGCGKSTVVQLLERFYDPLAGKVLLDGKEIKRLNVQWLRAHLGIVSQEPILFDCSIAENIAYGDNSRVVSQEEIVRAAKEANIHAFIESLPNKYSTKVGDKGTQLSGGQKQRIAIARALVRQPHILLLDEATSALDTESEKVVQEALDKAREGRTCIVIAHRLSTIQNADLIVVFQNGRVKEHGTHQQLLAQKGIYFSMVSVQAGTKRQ
T2 sequence (P08183 whole entry): as above
Chain of P-glycoprotein (ABCB1) (P08183 whole entry): as above

Compound	inhibition at 10 µM [1]	inhibition at 10 µM (P-glycoprotein (ABCB1))	other results
CC(C)(C)OC(=O)N[C@@H](CC(=O)OCc1ccccc1)C(=O)C[C@H](CCCCNC(=O)OCc1ccccc1)C(=O)OCc1ccccc1	35.7%	–	–
CC(C)(C)OC(=O)N[C@@H](CCOC(=O)Cc1ccccc1)C(=O)N[C@@H](CCCCNC(=O)OCc1ccccc1)C(=O)OC(C)(C)C	59.6%	–	–
CC(C)(C)OC(=O)N[C@@H](CCOC(=O)C1CCCCC1)C(=O)N[C@@H](CCCCNC(=O)OCc1ccccc1)C(=O)OC(C)(C)C	61.8%	–	–
CC(C)(C)OC(=O)N[C@@H](CCCOC(=O)C1CCCCC1)C(=O)N[C@@H](CCCCNC(=O)OCc1ccccc1)C(=O)OC(C)(C)C	82.3%	80.4%	inhibition at 2 µM [2]: 35.7%
CC(C)(C)OC(=O)N[C@@H](CCOCc1ccccc1)C(=O)N[C@@H](CCCCNC(=O)OCc1ccccc1)C(=O)OC(C)(C)C	49.2%	–	–
CC(C)(C)OC(=O)N[C@H](CN[C@@H](CCCCNC(=O)OCc1ccccc1)C(=O)OC(C)(C)C)Cc1ccc(OC(C)(C)C)cc1	49.1%	–	–
CC(C)(C)OC(=O)[C@H](CCCCNC(=O)OCc1ccccc1)NC[C@@H]1C[C@@H](OCc2ccccc2)CN1C(=O)OC(C)(C)C	–	77.6%	inhibition at 10 µM [3]: 9%; inhibition (INH) [4]: Active; Activity [5]: Non-toxic; Activity [6]: Active; Activity [7]: Toxic; Activity [8]: Non-toxic; Activity [9]: Toxic; Activity [10]: Active
CC(C)(C)OC(=O)[C@H](CCCCNC(=O)OCc1ccccc1)NC(=O)[C@@H]1C[C@@H](OC(=O)C2CCCCC2)CN1C(=O)OC(C)(C)C	106%	94.9%	IC50 [11]: 1680 nM; inhibition at 10 µM (BCRP (ABCG2)): 11.2%
CC(C)(C)OC(=O)[C@H](CCCCNC(=O)OCc1ccccc1)NC(=O)[C@@H]1C[C@@H](OCC2CCCCC2)CN1C(=O)OC(C)(C)C	76.6%	79.8%	inhibition at 2 µM [2]: 82.2%
O=C(CCC(=O)N[C@@H](CCC(=O)OCC1CCCCC1)C(=O)OCc1ccccc1)N[C@@H](CCC(=O)OCc1ccccc1)C(=O)OCc1ccccc1	29.3%	–	–
CC(C)(C)OC(=O)CNC(=O)[C@H](Cc1ccc(OC(C)(C)C)cc1)NC(=O)OC(C)(C)C	93.4%	–	inhibition at 2 µM [2]: 38%
CC(C)(C)OC(=O)CC(C(=O)[C@H](Cc1ccc(OC(C)(C)C)cc1)NC(=O)OC(C)(C)C)S(=O)(=O)c1ccccc1 (stereo not given in full)	106%	–	IC50 [11]: 1550 nM
CC(C)(C)OC(=O)CC(C(O)[C@H](Cc1ccc(OC(C)(C)C)cc1)NC(=O)OC(C)(C)C)S(=O)(=O)c1ccccc1 (stereo not given in full)	104%	–	–
CC(C)(C)OC(=O)C/C=C/[C@H](Cc1ccc(OC(C)(C)C)cc1)NC(=O)OC(C)(C)C	71.2%	–	–
CC(C)(C)OC(=O)CCC[C@@H](Cc1ccc(OC(C)(C)C)cc1)NC(=O)OC(C)(C)C	78.7%	–	–
CC(C)(C)OC(=O)N[C@@H](Cc1ccc(OC(C)(C)C)cc1)C(=O)CS(=O)(=O)c1ccccc1	49.1%	–	–
CC(C)(C)OC(=O)N[C@@H](CC(=O)OCc1ccccc1)C(=O)CCC(=O)N[C@@H](CCCCNC(=O)OCc1ccccc1)C(=O)OC(C)(C)C	67.7%	–	–
CC(C)(C)OC(=O)N[C@@H](CCC(=O)OCc1ccccc1)C(=O)N[C@@H](CCCCNC(=O)OCc1ccccc1)C(=O)OC(C)(C)C (Boc-Glu(OBn)-Lys(Cbz)-OtBu)	63.7%	–	–
CC(C)(C)OC(=O)CC[C@H](NC(=O)OC(C)(C)C)C(=O)N[C@@H](CCCCNC(=O)OCc1ccccc1)C(=O)OC(C)(C)C (Boc-Glu(OtBu)-Lys(Cbz)-OtBu)	37.2%	–	–
CC(C)(C)OC(=O)N[C@@H](Cc1ccc(OC(C)(C)C)cc1)C(=O)N[C@@H](CCCCNC(=O)OCc1ccccc1)C(=O)OC(C)(C)C (Boc-Tyr(tBu)-Lys(Cbz)-OtBu)	34%	–	–
CC(C)(C)OC(=O)N[C@@H](CCCC(=O)OCc1ccccc1)C(=O)N[C@@H](CCCCNC(=O)OCc1ccccc1)C(=O)OC(C)(C)C (Boc-[Aad](OBn)-Lys(Cbz)-OtBu)	97.8%	65.5%	inhibition at 2 µM [2]: 37%
CC(C)(C)OC(=O)[C@H](CCCCNC(=O)OCc1ccccc1)NC(=O)[C@@H]1C[C@@H](OCc2ccccc2)CN1C(=O)OC(C)(C)C (Boc-[Hyp](Bn)-Lys(Cbz)-OtBu)	–	83.5%	inhibition at 2 µM [2]: 120%; inhibition at 10 µM [3]: 7%
CC(C)(C)OC(=O)[C@H](CCCCNC(=O)OCc1ccccc1)NC(=O)[C@@H]1C[C@@H](OC(=O)Cc2ccccc2)CN1C(=O)OC(C)(C)C (Boc-[Hyp](PhAc)-Lys(Cbz)-OtBu)	68.2%	88.2%	inhibition at 10 µM (BCRP (ABCG2)): 10%
CC(C)(C)OC(=O)N[C@@H](CC(=O)OCc1ccccc1)C(=O)N[C@@H](CCCCNC(=O)OCc1ccccc1)C(=O)OC(C)(C)C [REVERSIN 121] (Boc-Asp(OBn)-Lys(Cbz)-OtBu)	75.8%	88%	IC50 [11]: 1410 nM
O=C(CCC(=O)N[C@@H](CCC(=O)OCc1ccccc1)C(=O)OCc1ccccc1)N[C@@H](CCC(=O)OCc1ccccc1)C(=O)OCc1ccccc1 [REVERSIN 213]	26.6%	–	–
